Assays:
Substance-P receptor = Substance-P receptor (Homo sapiens, UniProt P25103); assay: Displacement of [125I]-labeled SP from human Tachykinin receptor 1 expressed in CHO cells; type: cell-based
Procedure, shortened: (§1)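 Human receptor expressed in CHO cells; values are given as mean with SD from 3 determinations unless otherwise stated.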

Cavia porcellus = assay: SP-induced dermal inflammation assay in guinea pig after peroral administration followed by SP challenge id after 1 hr; type: functional; conditions: oral, read-out: ID50 (the source's name)
Procedure, shortened: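 Guinea pigs received antagonist orally, then an intradermal substance P challenge 1 h later. Read-out was SP-induced plasma extravasation in skin. Dose–response data used 5–12 animals per data point.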

[1] = Inhibition of [3H]diltiazem binding to L-type [Ca2+] channel in rabbit skeletal muscle; type: tissue-based, Oryctolagus cuniculus, Muscle tissue
[2] = Physicochemical property was determined; type: ADME
Substance-K receptor = target: T1, Substance-K receptor (Homo sapiens, UniProt P21452); assay: Displacement of [125I]-labeled SP from the human Tachykinin receptor 2 expressed in CHO cells; type: cell-based; procedure, shortened: as §1
T1 sequence (P21452 whole entry): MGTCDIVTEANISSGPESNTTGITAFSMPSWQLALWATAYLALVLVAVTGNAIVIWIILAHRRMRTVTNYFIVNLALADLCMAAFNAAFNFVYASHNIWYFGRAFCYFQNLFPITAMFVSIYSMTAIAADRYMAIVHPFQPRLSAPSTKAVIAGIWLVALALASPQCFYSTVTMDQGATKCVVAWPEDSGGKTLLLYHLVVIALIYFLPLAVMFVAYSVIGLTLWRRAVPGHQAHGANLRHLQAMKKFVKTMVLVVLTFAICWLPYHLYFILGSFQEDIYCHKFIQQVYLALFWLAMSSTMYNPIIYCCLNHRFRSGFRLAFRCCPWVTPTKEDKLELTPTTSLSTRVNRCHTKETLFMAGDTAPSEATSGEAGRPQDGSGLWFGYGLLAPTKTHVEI

Neuromedin-K receptor = target: T2, Neuromedin-K receptor (Homo sapiens, UniProt P29371); assay: Displacement of [125I]-labeled SP from the human Tachykinin receptor 3 expressed in CHO cells; type: cell-based; procedure, shortened: as §1
T2 sequence (P29371 whole entry): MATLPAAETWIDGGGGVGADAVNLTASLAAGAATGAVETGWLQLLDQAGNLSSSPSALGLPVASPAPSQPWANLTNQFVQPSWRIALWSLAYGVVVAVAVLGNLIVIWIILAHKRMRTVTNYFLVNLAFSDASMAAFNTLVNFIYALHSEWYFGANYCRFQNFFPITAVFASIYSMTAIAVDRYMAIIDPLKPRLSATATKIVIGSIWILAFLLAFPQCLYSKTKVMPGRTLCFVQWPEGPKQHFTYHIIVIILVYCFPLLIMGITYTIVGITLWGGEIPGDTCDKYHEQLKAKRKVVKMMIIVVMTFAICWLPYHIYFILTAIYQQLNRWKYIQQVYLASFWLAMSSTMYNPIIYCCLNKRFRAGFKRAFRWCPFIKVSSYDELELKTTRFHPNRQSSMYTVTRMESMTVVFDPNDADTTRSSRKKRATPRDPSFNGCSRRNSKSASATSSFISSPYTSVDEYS

[3] = Physicochemical property pKa of benzyl amine was determined
[4] = Physicochemical property pKa of piperdine amine was determined

Substance-P receptor, sequence (P25103 whole entry): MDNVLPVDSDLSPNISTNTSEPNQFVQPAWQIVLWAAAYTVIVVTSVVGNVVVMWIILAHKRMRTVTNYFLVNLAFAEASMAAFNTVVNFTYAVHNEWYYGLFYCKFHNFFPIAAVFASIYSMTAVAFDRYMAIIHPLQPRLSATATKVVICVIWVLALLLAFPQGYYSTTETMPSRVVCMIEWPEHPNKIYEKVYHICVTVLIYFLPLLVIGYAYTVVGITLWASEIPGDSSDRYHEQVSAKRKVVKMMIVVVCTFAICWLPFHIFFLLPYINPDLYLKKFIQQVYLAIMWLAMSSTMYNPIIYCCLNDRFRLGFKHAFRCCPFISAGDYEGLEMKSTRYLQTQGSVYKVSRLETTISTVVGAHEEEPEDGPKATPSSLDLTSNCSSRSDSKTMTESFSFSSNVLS

| SMILES | IC50 (Substance-P receptor) | further results |
| --- | --- | --- |
| FC(F)(F)c1cc(CO[C@@H]2OCCN[C@@H]2c2ccccc2)cc(C(F)(F)F)c1 (stereo in doubt; 14) | 59 nM |  |
| FC(F)(F)c1cc(CO[C@@H]2OCCN[C@H]2c2ccccc2)cc(C(F)(F)F)c1 (stereo in doubt; 12) | 376 nM |  |
| O=C(O)CN1CCO[C@H](OCc2cc(C(F)(F)F)cc(C(F)(F)F)c2)[C@@H]1c1ccccc1 | 66 nM |  |
| COc1ccccc1CN[C@H]1CCCN[C@H]1c1ccccc1 [CP-99994] |  | ED50 (Cavia porcellus): 1.6 mg/kg; pKa [3]: 4; IC50 [1]: 4000 nM; pKa [4]: 8.7 |
| FC(F)(F)c1cc(CO[C@@H]2OCCN[C@@H]2c2ccccc2)cc(C(F)(F)F)c1 (stereo in doubt; 21) | 116 nM |  |
| FC(F)(F)c1cc(CO[C@H]2OCCN[C@@H]2c2ccccc2)cc(C(F)(F)F)c1 (stereo in doubt; 13) | 287 nM |  |
| FC(F)(F)c1cc(CO[C@H]2OCCN[C@@H]2c2ccccc2)cc(C(F)(F)F)c1 (stereo in doubt; 20) | 21 nM |  |

Further molecules by falling IC50 (Substance-P receptor), results first:

| IC50 (Substance-P receptor) | SMILES | further results |
| --- | --- | --- |
| 19 nM | FC(F)(F)c1cc(CO[C@@H]2OCCN[C@H]2c2ccccc2)cc(C(F)(F)F)c1 (stereo in doubt; 22) |  |
| 1.6 nM | COC(=O)CN1CCO[C@H](OCc2cc(C(F)(F)F)cc(C(F)(F)F)c2)[C@@H]1c1ccccc1 |  |
| 1.1 nM | NC(=O)CN1CCO[C@H](OCc2cc(C(F)(F)F)cc(C(F)(F)F)c2)[C@@H]1c1ccccc1 |  |
| 0.13 nM | FC(F)(F)c1cc(CO[C@H]2OCCN(Cn3cncn3)[C@H]2c2ccccc2)cc(C(F)(F)F)c1 |  |
| 0.09 nM | O=c1[nH]nc(CN2CCO[C@H](OCc3cc(C(F)(F)F)cc(C(F)(F)F)c3)[C@@H]2c2ccccc2)[nH]1 | ED50 (Cavia porcellus): 0.009 mg/kg; IC50 [1]: 11000 nM; pKa [2]: < 3; IC50 (Substance-K receptor): 7000 nM; IC50 (Neuromedin-K receptor): 150 nM |
